# Tests used:
# [1] = target: Cyclin-dependent kinase 2 (Homo sapiens, UniProt P24941); assay: Inhibition of human CDK2/GST-cyclin A expressed in Sf9 cells assessed as histone phosphorylation
# How it was run: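 Sf-9 co-expressed CDK2 with GST-cyclin A, purified on glutathione-agarose and dialysed. Histone H1 was the substrate, in 40 mM Tris pH 7.5, 20 mM MgCl₂, 0.1 mg/mL BSA with phosphatase/protease inhibitors and DTT. Compounds came from 10 mM DMSO stock, serially diluted. 200 ng enzyme was incubated 30 min at 30 °C. ATP depletion was read by Kinase-Glo luminescence, and IC50 derived.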
# [2] = target: Cyclin-dependent kinase 4/cyclin D1 (Homo sapiens, UniProt P11802); assay: Inhibition of human CDK4/GST-cyclin D1 expressed in Sf9 cells assessed as retinoblastoma GST-RB152 phosphorylation
# Cyclin-dependent kinase 4/cyclin D1, sequence (P11802 whole entry): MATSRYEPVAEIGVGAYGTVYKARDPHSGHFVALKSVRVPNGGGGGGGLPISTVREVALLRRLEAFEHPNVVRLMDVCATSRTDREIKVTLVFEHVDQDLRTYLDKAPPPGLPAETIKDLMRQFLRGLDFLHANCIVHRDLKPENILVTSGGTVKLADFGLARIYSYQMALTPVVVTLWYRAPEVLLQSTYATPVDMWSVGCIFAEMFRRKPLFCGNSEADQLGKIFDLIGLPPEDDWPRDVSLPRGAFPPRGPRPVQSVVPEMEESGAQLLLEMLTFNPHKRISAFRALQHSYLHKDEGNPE
# Cyclin-dependent kinase 4/cyclin D1, sequence (P24385 whole entry, further chain): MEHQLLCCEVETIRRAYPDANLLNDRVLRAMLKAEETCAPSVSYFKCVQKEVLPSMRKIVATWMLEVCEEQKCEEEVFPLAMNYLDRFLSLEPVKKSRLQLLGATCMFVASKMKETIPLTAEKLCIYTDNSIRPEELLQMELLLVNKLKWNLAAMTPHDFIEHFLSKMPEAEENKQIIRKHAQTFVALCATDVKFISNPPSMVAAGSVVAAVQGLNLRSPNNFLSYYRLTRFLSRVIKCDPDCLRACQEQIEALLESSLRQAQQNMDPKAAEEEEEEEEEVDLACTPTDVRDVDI
# How it was run: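 CDK4 with GST-cyclin D1 was co-expressed in Sf-9, purified on glutathione-agarose and dialysed. The substrate was GST-RB152, expressed in E. coli BL21(DE3)pLysS (4 mM IPTG, 4 h, 37 °C). The buffer was 40 mM Tris pH 7.5, 20 mM MgCl₂, 0.1 mg/mL BSA plus inhibitors and DTT. 200 ng enzyme ran 30 min at 30 °C. Kinase-Glo luminescence (ATP depletion) gave IC50.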
Structure (SMILES),IC50 [1] [µM],IC50 [2] [µM]
CC(C)(C)c1ccc(-c2ccc(C(=O)NCCc3c[nH]c4ccccc34)cc2)cc1,790,9.2
O=C(NCCc1c[nH]c2ccccc12)c1ccc(-c2ccc(F)cc2)cc1,764,15
O=C(c1ccccc1-c1ccc(F)cc1)N1CCc2c([nH]c3ccccc23)C1,357,23
CN(CCc1c[nH]c2ccccc12)C(=O)c1ccc(-c2ccc(F)cc2)cc1,875,21
Cc1ccccc1-c1ccc(C(=O)N2CCc3c([nH]c4ccccc34)C2)cc1,340,32
O=C(c1ccccc1-c1cccc(F)c1)N1CCc2c([nH]c3ccccc23)C1,480,35
O=C(c1ccc(-c2ccccc2F)cc1)N1CCc2c([nH]c3ccccc23)C1,310,17
O=C(c1ccc(-c2cccc(F)c2)cc1)N1CCc2c([nH]c3ccccc23)C1,296,21
Cc1cccc(-c2ccccc2C(=O)N2CCc3c([nH]c4ccccc34)C2)c1,386,26
COc1cccc(-c2cccc(C(=O)N3CCc4c([nH]c5ccccc45)C3)c2)c1,362,33
O=C(NCCc1c[nH]c2ccccc12)c1ccc(-c2ccccc2)cc1,855,16
CN(CCc1c[nH]c2ccccc12)C(=O)c1ccc(-c2ccc(-c3ccccc3)cc2)cc1,91,35
O=C(c1cccc(-c2cccc(F)c2)c1)N1CCc2c([nH]c3ccccc23)C1,611,27
O=C(c1ccccc1-c1ccncc1)N1CCc2c([nH]c3ccccc23)C1,354,39
CC(C)(C)c1ccc(-c2ccccc2C(=O)NCCc2c[nH]c3ccccc23)cc1,262,38
O=C1c2ccccc2-[n+]2ccc3c([nH]c4ccccc43)c21 [FASCAPLYSIN CHLORIDE],500,0.55
Cc1ccc(-c2ccc(C(=O)NCCc3c[nH]c4ccccc34)cc2)cc1,816,18
COc1ccc(-c2ccc(C(=O)N(C)CCc3c[nH]c4ccccc34)cc2)cc1,289,49
CN(CCc1c[nH]c2ccccc12)C(=O)c1ccc(-c2ccc(C(C)(C)C)cc2)cc1,745,11.2

# More lines, in order of falling IC50 [2], values ahead:
IC50 [1] [µM],IC50 [2] [µM],Structure (SMILES)
1000,86,O=C(NCCc1c[nH]c2ccccc12)c1cccc(-c2ccccc2)c1
921,79,COc1ccc(-c2ccccc2C(=O)NCCc2c[nH]c3ccccc23)cc1
1110,79,COc1ccccc1-c1cccc(C(=O)N2CCc3c([nH]c4ccccc34)C2)c1
665,75,Cc1ccccc1-c1cccc(C(=O)N2CCc3c([nH]c4ccccc34)C2)c1
926,53,COc1cccc(-c2ccccc2C(=O)NCCc2c[nH]c3ccccc23)c1
1090,48,COc1ccc(-c2ccc(C(=O)NCCc3c[nH]c4ccccc34)cc2)cc1
1220,38,O=C(NCCc1c[nH]c2ccccc12)c1ccccc1-c1ccc(F)cc1
312,36,O=C(c1ccccc1-c1cccnc1)N1CCc2c([nH]c3ccccc23)C1
150,30,O=C(NCCc1c[nH]c2ccccc12)c1cccc(-c2cccnc2)c1
424,28,COc1cccc(-c2ccc(C(=O)N3CCc4c([nH]c5ccccc45)C3)cc2)c1
375,26,COc1ccccc1-c1ccccc1C(=O)NCCc1c[nH]c2ccccc12
92,26,CN(CCc1c[nH]c2ccccc12)C(=O)c1ccc(-c2ccncc2)cc1
318,25,O=C(c1cccc(-c2ccc(F)cc2)c1)N1CCc2c([nH]c3ccccc23)C1
405,25,Cc1cccc(-c2ccc(C(=O)N3CCc4c([nH]c5ccccc45)C3)cc2)c1
70,24,Cc1ccc(-c2ccc(C(=O)N(C)CCc3c[nH]c4ccccc34)cc2)cc1
466,24,Cc1ccc(-c2cccc(C(=O)N3CCc4c([nH]c5ccccc45)C3)c2)cc1
321,22,COc1ccccc1-c1ccc(C(=O)N2CCc3c([nH]c4ccccc34)C2)cc1
417,20,O=C(NCCc1c[nH]c2ccccc12)c1ccccc1-c1cccc(F)c1
434,19,O=C(c1ccccc1-c1ccccc1F)N1CCc2c([nH]c3ccccc23)C1
335,18,O=C(c1cccc(-c2ccccc2F)c1)N1CCc2c([nH]c3ccccc23)C1
406,15,Cc1cccc(-c2ccccc2C(=O)NCCc2c[nH]c3ccccc23)c1
438,12,O=C(c1ccc(-c2ccc(F)cc2)cc1)N1CCc2c([nH]c3ccccc23)C1
465,11,Cc1cccc(-c2cccc(C(=O)N3CCc4c([nH]c5ccccc45)C3)c2)c1
736,9,Cc1ccc(-c2ccc(C(=O)N3CCc4c([nH]c5ccccc45)C3)cc2)cc1
–,6,CN(CCc1c[nH]c2ccccc12)C(=O)c1ccc(-c2ccccc2)cc1

# Reference: ChEMBL document CHEMBL1155938, “Design, synthesis and biological evaluation of new tryptamine and tetrahydro-beta-carboline-based selective inhibitors of CDK4” (Bioorg Med Chem, 2008)
